Data reported in article PMC7004521 (Cancer Science, 2019).

Assay: Adverse events suspected to be study drug related, phase 1 study
Type: in vivo, human
Conditions: drug-related
In short: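 Adult patients with advanced solid tumours and confirmed MET dysregulation took oral capsules twice daily from 100 up to 600 mg in escalation, or 400 mg bid tablets, in 28-day cycles. Expansion was 600 mg bid capsules, with a switch to 400 mg bid tablets allowed. Patients were included if they had ≥1 dose and ≥1 valid post-baseline safety assessment. Events were graded by CTCAE v4.0.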

[1] = escalation 400 mg bid tablet n=5

CNC(=O)c1ccc(-c2cnc3ncc(Cc4ccc5ncccc5c4)n3n2)cc1F [capmatinib]
2 (40) n (%): Hypoalbuminemia, all grades [1] | Nausea, all grades [1] | Peripheral edema, all grades [1]
3 (33) n (%): Decreased appetite, all grades (escalation 450 mg bid n=9) | Fatigue, all grades (escalation 450 mg bid n=9) | Vomiting, all grades (escalation 450 mg bid n=9)
2 (25) n (%): AST increased, all grades (escalation 600 mg bid n=8) | Diarrhea, all grades (escalation 600 mg bid n=8)
0 n (%): Decreased appetite, all grades [1] | Decreased appetite, grade 3/4 [1] | Diarrhea, grade 3/4 [1] | Dizziness, grade 3/4 [1] | Dyspepsia, all grades [1] | Dyspepsia, grade 3/4 [1] | Fatigue, grade 3/4 [1] | Headache, all grades [1] | Headache, grade 3/4 [1] | Hypoalbuminemia, grade 3/4 [1] | Hypophagia, all grades [1] | Hypophagia, grade 3/4 [1] | Lipase increased, all grades [1] | Lipase increased, grade 3/4 [1] | Maculo‐papular rash, all grades [1] | Maculo‐papular rash, grade 3/4 [1] | Myalgia, all grades [1] | Myalgia, grade 3/4 [1] | Nausea, grade 3/4 [1] | Odynophagia, grade 3/4 [1] | Peripheral edema, grade 3/4 [1] | Pyrexia, all grades [1] | Pyrexia, grade 3/4 [1] | Stomatitis, grade 3/4 [1] | Thrombocytopenia, all grades [1] | Thrombocytopenia, grade 3/4 [1] | Total protein decreased, all grades [1] | Total protein decreased, grade 3/4 [1] | Upper abdominal pain, grade 3/4 [1] | Vomiting, grade 3/4 [1] | Amylase increased, all grades (escalation 450 mg bid n=9) | Amylase increased, grade 3/4 (escalation 450 mg bid n=9) | Asthenia, grade 3/4 (escalation 450 mg bid n=9) | Blood bilirubin increased, all grades (escalation 450 mg bid n=9) | Blood bilirubin increased, grade 3/4 (escalation 450 mg bid n=9) | Blood creatinine increased, all grades (escalation 450 mg bid n=9) | Blood creatinine increased, grade 3/4 (escalation 450 mg bid n=9) | Constipation, all grades (escalation 450 mg bid n=9) | Constipation, grade 3/4 (escalation 450 mg bid n=9) | Decreased appetite, grade 3/4 (escalation 450 mg bid n=9) | Diarrhea, all grades (escalation 450 mg bid n=9) | Diarrhea, grade 3/4 (escalation 450 mg bid n=9) | Dizziness, all grades (escalation 450 mg bid n=9) | Dizziness, grade 3/4 (escalation 450 mg bid n=9) | Dyspepsia, all grades (escalation 450 mg bid n=9) | Dyspepsia, grade 3/4 (escalation 450 mg bid n=9) | Headache, grade 3/4 (escalation 450 mg bid n=9) | Hypoalbuminemia, all grades (escalation 450 mg bid n=9) | Hypoalbuminemia, grade 3/4 (escalation 450 mg bid n=9) | Hypophagia, all grades (escalation 450 mg bid n=9) | Hypophagia, grade 3/4 (escalation 450 mg bid n=9) | Lipase increased, all grades (escalation 450 mg bid n=9) | Lipase increased, grade 3/4 (escalation 450 mg bid n=9) | Maculo‐papular rash, grade 3/4 (escalation 450 mg bid n=9) | Myalgia, all grades (escalation 450 mg bid n=9) | Myalgia, grade 3/4 (escalation 450 mg bid n=9) | Nausea, grade 3/4 (escalation 450 mg bid n=9) | Odynophagia, all grades (escalation 450 mg bid n=9) | Odynophagia, grade 3/4 (escalation 450 mg bid n=9) | Peripheral edema, grade 3/4 (escalation 450 mg bid n=9) | Pyrexia, grade 3/4 (escalation 450 mg bid n=9) | Stomatitis, all grades (escalation 450 mg bid n=9) | Stomatitis, grade 3/4 (escalation 450 mg bid n=9) | Thrombocytopenia, all grades (escalation 450 mg bid n=9) | Thrombocytopenia, grade 3/4 (escalation 450 mg bid n=9) | Total protein decreased, all grades (escalation 450 mg bid n=9) | Total protein decreased, grade 3/4 (escalation 450 mg bid n=9) | Upper abdominal pain, all grades (escalation 450 mg bid n=9) | Upper abdominal pain, grade 3/4 (escalation 450 mg bid n=9) | Vomiting, grade 3/4 (escalation 450 mg bid n=9) | Amylase increased, all grades (escalation 600 mg bid n=8) | Amylase increased, grade 3/4 (escalation 600 mg bid n=8) | Asthenia, all grades (escalation 600 mg bid n=8) | Asthenia, grade 3/4 (escalation 600 mg bid n=8) | Blood bilirubin increased, grade 3/4 (escalation 600 mg bid n=8) | Blood creatinine increased, all grades (escalation 600 mg bid n=8) | Blood creatinine increased, grade 3/4 (escalation 600 mg bid n=8) | Constipation, all grades (escalation 600 mg bid n=8) | Constipation, grade 3/4 (escalation 600 mg bid n=8) | Decreased appetite, grade 3/4 (escalation 600 mg bid n=8) | Diarrhea, grade 3/4 (escalation 600 mg bid n=8) | Dizziness, all grades (escalation 600 mg bid n=8) | Dizziness, grade 3/4 (escalation 600 mg bid n=8) | Dyspepsia, grade 3/4 (escalation 600 mg bid n=8) | Fatigue, grade 3/4 (escalation 600 mg bid n=8) | Headache, all grades (escalation 600 mg bid n=8) | Headache, grade 3/4 (escalation 600 mg bid n=8)
1 (20) n (%): Diarrhea, all grades [1] | Dizziness, all grades [1] | Fatigue, all grades [1] | Odynophagia, all grades [1] | Stomatitis, all grades [1] | Upper abdominal pain, all grades [1] | Vomiting, all grades [1]
4 (44) n (%): Nausea, all grades (escalation 450 mg bid n=9)
3 (38) n (%): Decreased appetite, all grades (escalation 600 mg bid n=8) | Fatigue, all grades (escalation 600 mg bid n=8)
1 (13) n (%): ALT increased, all grades (escalation 600 mg bid n=8) | ALT increased, grade 3/4 (escalation 600 mg bid n=8) | Blood bilirubin increased, all grades (escalation 600 mg bid n=8) | Dyspepsia, all grades (escalation 600 mg bid n=8) | Hypoalbuminemia, all grades (escalation 600 mg bid n=8)
2 (22) n (%): Peripheral edema, all grades (escalation 450 mg bid n=9)
1 (11) n (%): ALT increased, all grades (escalation 450 mg bid n=9) | ALT increased, grade 3/4 (escalation 450 mg bid n=9) | AST increased, all grades (escalation 450 mg bid n=9) | AST increased, grade 3/4 (escalation 450 mg bid n=9) | Asthenia, all grades (escalation 450 mg bid n=9) | Fatigue, grade 3/4 (escalation 450 mg bid n=9) | Headache, all grades (escalation 450 mg bid n=9) | Maculo‐papular rash, all grades (escalation 450 mg bid n=9) | Pyrexia, all grades (escalation 450 mg bid n=9)
